Experimental data of several laboratories.
Compare with care: the assays were run in different laboratories.

CC(C)(Nc1nc(-c2ccccn2)nc2ccccc12)c1ccccn1 gave a concentration of 5060 ng/mL (female BALB/c mouse, plasma; oral, 50 mg/kg, 4 h).
With CC(C)Oc1cccc(-c2cnc(N3CCC(C(N)=O)CC3)s2)c1 the concentration was 8.49 ng/mL (male Swiss mouse, plasma; oral, 30 mg/kg, 8 h, single dose).
With CC(C)(O)c1ccccc1-c1ccc2[nH]c(/C=C/c3ccc(C(F)(F)F)cc3)nc2c1 the MRT was 43.6 h (male human, plasma; oral, 5 mg, single dose, fasted, healthy volunteers).
CC(C)CN(C[C@@H](O)[C@H](Cc1ccccc1)NC(=O)O[C@H]1CO[C@H]2OCC[C@H]21)S(=O)(=O)c1ccc(N)cc1 has a concentration of 397 ng/mL (BALB/c mouse, plasma; intravenous, 25 mg/kg, 1 h).
CS(=O)(=O)CCC#N gave an MRT of 30.5 h (human, plasma; oral, 300 mg, single dose, fasted).
The concentration of O=C(O)C1CCN(c2ncc(-c3ccc4c(c3)OCCCO4)s2)CC1 is reported as 3890 ng/mL (male Swiss mouse, plasma; oral, 30 mg/kg, 4 h, single dose).
CC(C)(C)c1ccc(O)c(CN(Cc2cc(C(C)(C)C)ccc2O)C2CCC(NC(N)=O)CC2)c1 (stereo not drawn) has a half-life of 7.08 h (male C57BL/6 mouse, brain; intraperitoneal, 10 mg/kg, single dose).
The concentration of O=c1nc(N2CCN(CC3CCCCC3)CC2)sc2c([N+](=O)[O-])cc(C(F)(F)F)cc12 is reported as 4490 ng/mL (CD-1 mouse, plasma; intravenous, 10 mg/kg, 30 min).
c1cnc2ccc(Nc3nc(NC4CC4)c4nc[nH]c4n3)cc2c1 gave an MRT(0-t) of 6.4 h (human, plasma; oral, 50 mg/m², patients).
